In article PMC9082424 (RSC Advances, 2018):

How the values were obtained:
α-glucosidase [1] = target: T1, α-glucosidase (Saccharomyces cerevisiae, UniProt P53341); assay: α-Glucosidase inhibitory assay in vitro; assay type: biochemical; details: for α-Glucosidase inhibitory activity (in words): up to the highest tested concentration
α-glucosidase [2] = target: T1, α-glucosidase; assay: Steady-state kinetic analysis of α-glucosidase inhibition; assay type: biochemical
Summary of the method: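 Yeast α-glucosidase (final 0.025 U mL−1, in 75 mM phosphate buffer pH 7.4) premixed with test compound at several concentrations for 10 min at 37 °C. 4-NPGP (50–200 μM) added to start the reaction. 4-Nitrophenol followed at 405 nm every 30 s for 10 min, with initial velocity taken as ΔA per min. Analysed by Lineweaver–Burk plots. Ki came from secondary plots of slopes, and Ki′ from secondary plots of apparent 1/Vmax, against inhibitor concentration. Three independent experiments.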

T1 sequence (P53341 whole entry): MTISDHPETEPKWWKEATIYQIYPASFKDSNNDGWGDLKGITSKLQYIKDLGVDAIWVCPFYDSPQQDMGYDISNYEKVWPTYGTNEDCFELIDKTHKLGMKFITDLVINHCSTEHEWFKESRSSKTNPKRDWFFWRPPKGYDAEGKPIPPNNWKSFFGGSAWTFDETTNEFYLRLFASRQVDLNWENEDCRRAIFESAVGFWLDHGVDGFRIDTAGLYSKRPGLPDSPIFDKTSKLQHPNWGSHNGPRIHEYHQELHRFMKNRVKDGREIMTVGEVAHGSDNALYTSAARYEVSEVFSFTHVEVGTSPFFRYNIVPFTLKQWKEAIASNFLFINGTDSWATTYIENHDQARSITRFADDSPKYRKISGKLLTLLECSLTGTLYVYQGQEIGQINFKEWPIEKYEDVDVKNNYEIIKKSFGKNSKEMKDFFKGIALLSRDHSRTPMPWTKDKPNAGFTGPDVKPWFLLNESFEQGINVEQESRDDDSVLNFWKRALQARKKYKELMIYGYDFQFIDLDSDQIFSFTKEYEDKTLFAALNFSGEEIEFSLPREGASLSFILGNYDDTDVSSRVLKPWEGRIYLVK

SMILES	IC50 (α-glucosidase [1]) [µM]	α-Glucosidase inhibitory activity (in words) (α-glucosidase [1])	Ki (α-glucosidase [2]) [µM]	Inhibition mode (α-glucosidase [2]; with respect to substrate 4-NPGP (50–200 μM))
O=C(O)/C=C/c1ccc(O)c(O)c1 [CA, caffeic acid]	> 100			
C[C@H]1COC2=C1C(=O)C(=O)c1c2ccc2c1CCCC2(C)C [CTS, cryptotanshinone]	> 100			
O=C(/C=C/c1ccc(O)c2c1[C@H](C(=O)O)[C@@H](c1ccc(O)c(O)c1)O2)O[C@H](Cc1ccc(O)c(O)c1)C(=O)O [LA, lithospermic acid]	> 100	weak inhibitory effect		
CC(C)C1=Cc2ccc3c(c2C(=O)C1=O)CCCC3(C)C [MT, miltirone]	> 100			
O=C(/C=C/c1ccc(O)c(O)c1)O[C@H](Cc1ccc(O)c(O)c1)C(=O)O [RA, rosmarinic acid]	> 200			
O=C(/C=C/c1ccc(O)c(O)c1/C=C/c1ccc(O)c(O)c1)O[C@H](Cc1ccc(O)c(O)c1)C(=O)O [SAA, salvianolic acid A]	19.3 ± 0.89		21.2	competitive inhibition
Cc1coc2c1C(=O)C(=O)c1c-2ccc2c1CCCC2(C)C [TS-IIA, tanshinone IIA]	> 100			
Cc1coc2c1C(=O)C(=O)c1c-2ccc2c1CCCC2(C)CO (stereo not shown) [TS-IIB, tanshinone IIB]	> 100	weak inhibitory activity		
C[C@H]1[C@H](C)CC[C@]2(C(=O)O)CC[C@]3(C)C(=CC[C@@H]4[C@@]5(C)CC[C@H](O)C(C)(C)[C@@H]5CC[C@]43C)[C@H]12 [UA, ursolic acid]		weak inhibitory activity		
